# Activity calls are given as the source filed them.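 The calls were made as follows, unless noted: active = potentiation averaged over duplicate wells exceeding buffer-only control mean by more than 3 SD; inactive = the rest.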
# System: not listed separately
# Experiment: thallium flux activation in parental CHO cells, counter-screen for KCNQ1 potentiator project (AID 493006;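 active = duplicate-averaged activation above buffer control mean plus 5 SD of those controls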;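 as to activation: fluorescence ratio of max minus min over baseline after K+ and Tl+ depolarization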)
# Conditions: parental CHO-K1 cells, FluxOR thallium flux, at 10 µM; stronger effect = higher value
# Outline: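 Assay system: parental CHO-K1 cells lacking KCNQ1, loaded with FluxOR thallium dye; timing: dye 90 min RT, compound 20 min RT; signal: kinetic thallium-flux fluorescence; repeats: duplicate wells per compound, percent values averaged; benchmarks: buffer and R-L3 controls; reagent: Potassium/thallium depolarization pulse; read-out: fluorescence change ratio scaled 0% buffer, 100% R-L3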
Structure (SMILES),outcome,activation
Cc1cc(C(=O)N2CCCC(N3CCN(c4cccc(Cl)c4)CC3)C2)n(C)n1 (stereo not given),inactive,
O=C(NC(=S)Nc1ccccc1)c1cc(-c2ccccc2)nc2ccccc12,,158% (active)
O=C(CC1(O)C(=O)N(C/C=C/c2ccccc2)c2ccccc21)c1ccccn1 (stereo not given),inactive,
CC(C)c1nc2sc3c(=S)nc[nH]c3c2c2c1CCC2,,247% (active)
CCOC(=O)NC(=S)Nc1ccc(C(C)(C)C)cc1,inactive,
FC(F)(F)c1cc(N2CCNCC2)c2ccccc2n1,inactive,
O=[N+]([O-])c1ccc(Nc2ccc(Cl)cc2)nc1,inactive,
COc1ccc(NC(=O)C(=O)NNC(=O)C(C)Oc2ccc(Cl)cc2Cl)cc1 (stereo not given),,481% (active)
Cc1ccc2nc(SCC(=O)N3CCN(C(=O)c4ccco4)CC3)[nH]c2c1,inactive,
Cc1[nH]n2c(=O)cc(C(C)(C)C)nc2c1-c1ccccc1,,227% (active)
CCc1ccc2c(c1)c(N=NC1=NC(=O)CS1)c(O)n2C,,162% (active)
CCc1ccc(/C=C/C(=O)C2C(=O)c3ccccc3C2=O)cc1,,284% (active)
CCOC(=O)Cc1csc(NC(=S)NC(=O)c2ccc(F)cc2)n1,inactive,
CCOC(=O)c1ccccc1NC(=O)CSc1nc2ccccc2n1CC(=O)N1CCCC1,inactive,
CC(C)CSC1=NSC2=NC(=O)/C(=C\c3ccccc3)C(=N)N12,,198% (active)
O=C(Nc1nnc(-c2ccc(F)cc2)o1)c1cc(Cl)sc1Cl,,330% (active)
COc1ccccc1NC(=O)Cn1cnc2c(oc3nc4c(cc32)CCCC4)c1=O,inactive,
COc1ccc2nc(/N=C/c3c(C)[nH]n(-c4ccc(C)cc4C)c3=O)sc2c1,,232% (active)
O=c1c2c(-c3ccco3)csc2nc(SCc2cn3cccnc3n2)n1-c1ccccc1,inactive,
COc1ccccc1C(=O)NC(=S)NNC(=O)c1sc2ccccc2c1Cl,,358% (active)
COC(=O)c1ccc(COC(=O)c2ccccn2)cc1,inactive,

# Molecular target: Potassium voltage-gated channel subfamily KQT member 1 (Homo sapiens) (UniProt P51787)
# Experiment: KCNQ1 potassium channel potentiators, confirmation, FluxOR thallium flux, CHO cells, duplicates (AID 493007);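 as to outcome: cells depolarized by a potassium plus thallium sulfate stimulus after compound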
# Conditions: KCNQ1 cell line, FluxOR thallium flux fluorescence, at 10 µM; stronger effect = higher value, % of reference activator effect, buffer zero
# Outline: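 material = CHO cells stably expressing the KCNQ1 potassium channel | repeats = duplicate wells per compound | measure = percent activation between buffer and R-L3 responses | signal = FluxOR thallium-flux fluorescence, kinetic read | schedule = FluxOR dye loading 90 min, compound exposure 20 min, room temperature | control set = buffer and R-L3 controls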
# Chain of Potassium voltage-gated channel subfamily KQT member 1 (Homo sapiens) (P51787 whole entry, looked up): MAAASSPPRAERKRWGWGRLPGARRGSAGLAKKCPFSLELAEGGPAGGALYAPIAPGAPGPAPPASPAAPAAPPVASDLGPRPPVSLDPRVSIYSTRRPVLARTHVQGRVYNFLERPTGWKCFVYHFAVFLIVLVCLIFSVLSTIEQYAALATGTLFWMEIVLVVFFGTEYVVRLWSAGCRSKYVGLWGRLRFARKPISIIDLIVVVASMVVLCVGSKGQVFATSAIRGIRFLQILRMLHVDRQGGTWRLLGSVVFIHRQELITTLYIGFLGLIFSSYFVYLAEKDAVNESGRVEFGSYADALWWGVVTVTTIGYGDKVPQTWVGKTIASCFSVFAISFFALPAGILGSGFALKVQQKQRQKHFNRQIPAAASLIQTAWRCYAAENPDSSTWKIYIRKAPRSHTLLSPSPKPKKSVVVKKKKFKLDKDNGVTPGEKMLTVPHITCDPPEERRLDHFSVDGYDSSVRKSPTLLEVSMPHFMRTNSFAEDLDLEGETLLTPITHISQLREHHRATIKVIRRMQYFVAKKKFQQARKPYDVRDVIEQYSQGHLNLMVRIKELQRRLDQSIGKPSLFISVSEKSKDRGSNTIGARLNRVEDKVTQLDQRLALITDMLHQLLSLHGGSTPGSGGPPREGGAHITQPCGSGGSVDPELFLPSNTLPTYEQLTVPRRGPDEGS
Structure (SMILES),outcome,potentiation
CCc1cccc(C)c1NC(=O)c1ccc2nc(N3CCOCC3)sc2c1,inactive,
CC(C)CN1C(=O)/C(=C/c2cccs2)NC1=S,,180% (active)
COCCn1c(SCC(=O)NCc2ccc3c(c2)OCO3)nnc1C(C)C,inactive,
COc1ccc(CCNC(=O)c2ccc(N(C)S(=O)(=O)c3ccc(C)cc3)cc2)cc1OC,inactive,
Cc1noc(C)c1CSc1ncnc2sc3c(c12)CCCCC3,,60% (active)
O=C(O)c1ccccc1C(=O)NNc1ccc(Cl)cc1,inactive,
CC(C)(C)n1nnnc1C(c1cc2cc3c(cc2[nH]c1=O)OCCO3)N1CCSCC1 (stereo not given),inactive,
Cc1snnc1C(=O)NC(=S)Nc1ccccc1,,90% (active)
CCN1C(=O)/C(=C/c2ccc(C)s2)NC1=S,,57.5% (active)
CC1(c2ccccc2)CC(C)(C)N2C(=O)/C(=C3\SC(=S)NC3=O)c3cccc1c32 (stereo not given),,292% (active)
C/C(=N\Nc1nc2ccccc2[nH]1)c1ccc(Cl)s1,inactive,
COc1ccc(-c2oc3ccccc3c(=O)c2OC(C)=O)cc1,inactive,
COC(=O)c1c(NC(=O)CC2SC(N)=NC2=O)sc2c1CCC(C)C2 (stereo not given),inactive,
Cc1cc(C)nc(NC(=O)/C=C/c2ccccc2Cl)n1,inactive,
CCC(=O)Nc1cc(-c2nn3c(C)nnc3s2)ccc1C,inactive,
O=c1c(-c2ccc(Cl)cc2)[n+]([O-])c2ccccc2n1O,inactive,
O=C(NC(=S)NCCC1=CCCCC1)c1ccc(Br)o1,,304% (active)
CCCCOC(=O)Nc1ccccc1C(N)=O,inactive,
Fc1cccc(/C=N/Nc2ccc3ccccc3n2)c1,inactive,
Cc1cc(C(=O)N2CCCC(N3CCN(c4cccc(Cl)c4)CC3)C2)n(C)n1 (stereo not given),inactive,
O=C(NC(=S)Nc1ccccc1)c1cc(-c2ccccc2)nc2ccccc12,,75% (active)
O=C(CC1(O)C(=O)N(C/C=C/c2ccccc2)c2ccccc21)c1ccccn1 (stereo not given),inactive,
CC(C)c1nc2sc3c(=S)nc[nH]c3c2c2c1CCC2,,194% (active)
CCOC(=O)NC(=S)Nc1ccc(C(C)(C)C)cc1,,20% (active)
FC(F)(F)c1cc(N2CCNCC2)c2ccccc2n1,inactive,
O=[N+]([O-])c1ccc(Nc2ccc(Cl)cc2)nc1,inactive,
COc1ccc(NC(=O)C(=O)NNC(=O)C(C)Oc2ccc(Cl)cc2Cl)cc1 (stereo not given),,177% (active)
Cc1ccc2nc(SCC(=O)N3CCN(C(=O)c4ccco4)CC3)[nH]c2c1,inactive,
Cc1[nH]n2c(=O)cc(C(C)(C)C)nc2c1-c1ccccc1,,33.5% (active)

# From PubChem BioAssay
